The source of these data is ChEMBL document CHEMBL1125330, “N-substituted pyrazino[2,3-c][1,2,6]thiadiazine 2,2-dioxides. A new class of diuretics” (J Med Chem, 1992).

Common to all, as to conditions: in vivo
The species named for data set [1] is Rattus norvegicus. As to the kind of experiment: Mean urinary output in rats (Control/Drug treatment; value 23.3/29.9. The class given is ADME, organism-based, Urine.
The species named for data set [2] is Rattus norvegicus. The experiment in a line: Mean sodium excretion in rats (Control/Drug treatment value); value 0.52/2.02. It is filed as ADME, organism-based.
Data set [3] is filed under the species Rattus norvegicus. The experiment in a line: Mean urinary output in rats (Control/Drug treatment value); value 24.0/36.5. The class given is ADME, organism-based, Urine. In a few lines: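 Water-loaded male Sprague-Dawley rats (HC/CFY, 175-200 g), eight per group, deprived of food and water 18 h. Single oral gavage of 20-25 mg/kg (some 10 mg/kg) in 1% CMC/0.1% Tween 80, then distilled water 2.5 mL/100 g bw po. Cumulative urine over 6 h in metabolic cages; mean mL/6 h/kg bw vs vehicle group.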

Structures are written as SMILES.

For `CCN1c2nc(C(F)(F)F)c(C(F)(F)F)nc2C(N)=NS1(=O)=O`, in the data set filed under Rattus norvegicus [1], the V was 1.3.

Regarding `CCc1nc2c(nc1C)C(N)=NS(=O)(=O)N2C`, the Na in the data set listed under Rattus norvegicus [2] is 3.9. The compound also yielded a V in the data set listed under Rattus norvegicus [3] of 1.5.
